Measured values published in ChEMBL document CHEMBL4825688, “Synthesis, biological evaluation and molecular modeling of benzofuran piperidine derivatives as Aβ antiaggregant” (Eur J Med Chem, 2021).
Activity calls are given as the source filed them. The calls are words filed in the database; no cut-off is given here.

Key:
[1] = molecular target: T1, Amyloid-beta precursor protein (Homo sapiens, UniProt P05067); test: Inhibition of human amyloid beta (25 to 35) self-induced aggregation at 100 uM after 48 hrs by thioflavin-T fluorescence relative to control
T1 sequence (P05067 whole entry): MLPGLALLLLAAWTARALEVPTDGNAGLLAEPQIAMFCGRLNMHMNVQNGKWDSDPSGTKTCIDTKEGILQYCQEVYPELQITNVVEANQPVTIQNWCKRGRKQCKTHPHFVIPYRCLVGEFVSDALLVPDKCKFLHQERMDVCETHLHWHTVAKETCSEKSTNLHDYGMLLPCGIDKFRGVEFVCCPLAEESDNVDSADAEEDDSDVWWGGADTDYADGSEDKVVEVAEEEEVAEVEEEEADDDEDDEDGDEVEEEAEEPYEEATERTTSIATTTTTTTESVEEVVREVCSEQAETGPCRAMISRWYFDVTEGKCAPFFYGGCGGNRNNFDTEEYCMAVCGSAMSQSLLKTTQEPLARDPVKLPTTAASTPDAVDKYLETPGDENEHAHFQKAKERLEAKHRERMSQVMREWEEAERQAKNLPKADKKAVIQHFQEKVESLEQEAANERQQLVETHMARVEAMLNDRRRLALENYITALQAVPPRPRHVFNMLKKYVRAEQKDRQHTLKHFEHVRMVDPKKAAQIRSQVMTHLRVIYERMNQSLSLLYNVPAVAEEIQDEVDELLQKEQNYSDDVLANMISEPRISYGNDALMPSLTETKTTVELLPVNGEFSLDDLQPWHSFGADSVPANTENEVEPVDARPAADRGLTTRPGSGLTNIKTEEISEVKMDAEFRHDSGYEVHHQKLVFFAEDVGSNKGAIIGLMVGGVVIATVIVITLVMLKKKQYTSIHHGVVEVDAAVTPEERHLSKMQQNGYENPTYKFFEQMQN
Outline: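 Aβ25-35 (10 μM, DMSO stock diluted) incubated with test compound (100 μM) in 0.05 M potassium phosphate buffer (pH 7.4) containing 0.01 M NaCl, 37 °C, 48 h; then ThT (200 μM) in 50 mM glycine-NaOH (pH 8.0) added and fluorescence read. Mean ± SD of three experiments.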

Acetylcholinesterase = Acetylcholinesterase (Homo sapiens, UniProt P22303); test: Inhibition of recombinant human AChE using acetylthiocholine iodide as substrate measured after 7 mins by Ellman's method
Sequence of Acetylcholinesterase (P22303 whole entry): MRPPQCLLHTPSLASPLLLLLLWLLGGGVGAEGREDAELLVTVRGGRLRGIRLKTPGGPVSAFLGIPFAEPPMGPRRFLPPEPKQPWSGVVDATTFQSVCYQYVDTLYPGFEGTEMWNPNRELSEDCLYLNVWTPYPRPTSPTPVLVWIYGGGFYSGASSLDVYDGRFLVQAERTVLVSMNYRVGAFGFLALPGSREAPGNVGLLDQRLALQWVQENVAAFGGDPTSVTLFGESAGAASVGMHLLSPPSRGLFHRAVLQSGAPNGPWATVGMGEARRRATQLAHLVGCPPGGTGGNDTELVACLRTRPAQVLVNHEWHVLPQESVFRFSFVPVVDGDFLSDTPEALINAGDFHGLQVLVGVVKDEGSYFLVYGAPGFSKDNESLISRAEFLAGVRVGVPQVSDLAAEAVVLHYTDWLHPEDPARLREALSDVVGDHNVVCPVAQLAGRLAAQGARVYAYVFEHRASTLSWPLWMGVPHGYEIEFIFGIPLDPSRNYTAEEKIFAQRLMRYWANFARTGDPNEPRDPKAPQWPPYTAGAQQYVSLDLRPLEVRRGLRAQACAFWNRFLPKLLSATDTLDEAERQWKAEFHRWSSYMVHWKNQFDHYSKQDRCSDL

Homo sapiens = species on record: Homo sapiens; test: Selectivity index, ratio of IC50 for human BuChE to IC50 for human AChE
Cholinesterase = Cholinesterase (Homo sapiens, UniProt P06276); test: Inhibition of recombinant human BuChe using S-butyrylthiocholine iodide as substrate measured after 7 mins by Ellman's method
Sequence of Cholinesterase (P06276 whole entry): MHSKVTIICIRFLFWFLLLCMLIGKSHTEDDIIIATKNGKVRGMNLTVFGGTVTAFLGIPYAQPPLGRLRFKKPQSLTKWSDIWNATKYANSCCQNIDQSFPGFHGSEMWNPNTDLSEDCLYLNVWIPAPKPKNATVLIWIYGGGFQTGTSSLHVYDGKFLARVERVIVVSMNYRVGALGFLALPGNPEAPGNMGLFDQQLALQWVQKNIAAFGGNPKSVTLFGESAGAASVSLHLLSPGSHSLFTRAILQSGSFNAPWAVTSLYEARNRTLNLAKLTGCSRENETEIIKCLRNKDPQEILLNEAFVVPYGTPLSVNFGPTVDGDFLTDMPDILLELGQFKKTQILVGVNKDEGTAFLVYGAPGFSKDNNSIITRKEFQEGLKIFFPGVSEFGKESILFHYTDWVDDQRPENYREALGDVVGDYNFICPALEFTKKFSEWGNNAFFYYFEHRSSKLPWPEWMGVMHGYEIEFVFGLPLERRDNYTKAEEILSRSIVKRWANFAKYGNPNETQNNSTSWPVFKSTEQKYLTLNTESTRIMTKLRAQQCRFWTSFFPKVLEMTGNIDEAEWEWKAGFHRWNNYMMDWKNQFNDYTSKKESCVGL

SH-SY5Y [2] = test: Neuroprotective activity against amyloid beta (25 to 35)-induced cell damage in human SH-SY5Y cells assessed as viable at 10 uM by annexin-V and propidium iodide staining based flow cytometry analysis assay (reference value: 88.2 %); type: functional
Outline: (§1)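 SH-SY5Y cells exposed to Aβ25-35 (10 µM) ± compounds (10 µM), then trypsinized, washed with PBS and pelleted at 1000 rpm for 3 min. Cells were stained with FITC-Annexin V and PI in binding buffer for 15 min at room temperature and analyzed by flow cytometry (10,000 events). Mean ± SD of three experiments.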

[3] = molecular target: T1, Amyloid-beta precursor protein; test: Inhibition of amyloid beta(25 to 35) (unknown origin) binding to human SH-SY5Y cell plasma membrane at 10 uM measured after 20 mins by UV-vis microplate reader assay; type: cell membranes
Outline: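 SH-SY5Y cells seeded 24 h, then fresh medium with Aβ25-35 (10 µM) ± compounds (10 µM) for 30, 60 and 120 min. After two PBS washes, bound peptide was stained with Congo red in PBS for 20 min and read at 540 nm. Values are % of untreated cells (100%).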

SH-SY5Y [4] = test: Neuroprotective activity against amyloid beta (25 to 35)-induced cell damage in human SH-SY5Y cells assessed as increase in neuronal viability measured after 24 hrs in presence of amyloid beta (25 to 35) by MTT assay; type: functional, cell-based; settings: dose 1-10 µM
SH-SY5Y [5] = test: Neuroprotective activity against amyloid beta (25 to 35)-induced cell damage in human SH-SY5Y cells assessed as early apoptotic cell at 10 uM by annexin-V and propidium iodide staining based flow cytometry analysis assay (reference value: 10.9 %); type: functional; outline: as §1
[6] = Antioxidant activity assessed as DPPH radical scavenging activity at 50 uM incubated for 1 hrs under light restrictive condition by UV-microplate reader assay relative to control; type: functional
Outline: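 DPPH stock 56 mM and compound stock 500 mM in anhydrous methanol; compound at 50 µM final with DPPH in methanol. Absorbance read at 517 nm after 30 s shaking, then again after 1 h at room temperature in the dark. Scavenging % = (A control − A sample)/A control ×100.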

SH-SY5Y [7] = test: Neuroprotective activity against amyloid beta (25 to 35)-induced cell damage assessed as cell viability in human SH-SY5Y cells by measuring ATP at 10 uM measured after 24 hrs in presence of amyloid beta (25 to 35) by CellTiter-Glo luminescent cell viability assay (reference value: 90.95 +/- 0.82 %); type: functional
SH-SY5Y [8] = test: Neuroprotective activity against amyloid beta (25 to 35)-induced cell damage in human SH-SY5Y cells assessed as neuronal viability at 10 uM measured after 24 hrs in presence of amyloid beta (25 to 35) by MTT assay (reference value: 68.66 +/- 0.11 %); type: functional
SH-SY5Y [9] = test: Neuroprotective activity against amyloid beta (25 to 35)-induced cell damage in human SH-SY5Y cells assessed as LDH release at 10 uM measured after 24 hrs in presence of amyloid beta (25 to 35) by LDH assay (reference value: 364.06 +/- 2.15 %); type: functional
[10] = Cytotoxicity against human SH-SY5Y cells assessed as cell viability at 10 uM measured after 48 hrs by MTT assay relative to control
SH-SY5Y [11] = test: Neuroprotective activity against amyloid beta (25 to 35)-induced cell damage in human SH-SY5Y cells assessed as late apoptotic cell at 10 uM by annexin-V and propidium iodide staining based flow cytometry analysis assay (reference value: 0.890 %); type: functional; outline: as §1
SH-SY5Y [12] = test: Neuroprotective activity against amyloid beta (25 to 35)-induced cell damage in human SH-SY5Y cells assessed as necrotic cell at 10 uM by annexin-V and propidium iodide staining based flow cytometry analysis assay (reference value: 0 %); type: functional; outline: as §1
SH-SY5Y [13] = test: Neuroprotective activity against amyloid beta (25 to 35)-induced oxidative stress in human SH-SY5Y cells assessed as decrease in intracellular ROS production at 10 uM incubated with amyloid beta (25 to 35) for 24 hrs by DCFH-DA staining-based flow cytometric analysis; type: functional, cell-based
Outline: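 SH-SY5Y (1×10⁶ cells/well) grown 24 h, then exposed to unaggregated Aβ25-35 (10 µM) ± compounds (10 µM) for 24 h at 37 °C. After three PBS washes, cells were loaded with DCFH-DA (10 µM) for 30 min, rinsed, pelleted at 1500 rpm for 5 min, resuspended in PBS and analyzed by flow cytometry (10,000 events). Mean ± SD of three experiments.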

Row | SMILES | inhibition [1] [%] | IC50 (Acetylcholinesterase) [µM] | Selectivity Index (Homo sapiens) | IC50 (Cholinesterase) [µM] | Activity [6] [%] | Activity (SH-SY5Y [8]) [%] | viability at 48 h, 10 µM ([10]; SH-SY5Y cells) [%] | further results
1 | COc1ccc(C(=O)c2c(C3CCN(Cc4cc(OC)ccc4OC)CC3)oc3ccccc23)cc1 | 46 | 61 | 1.01 | 61.7 |  |  |  | 
2 | Fc1ccc(CN2CCC(c3cc4ccccc4o3)CC2)cc1 | 57.7 | 21.3 | 2.6 | 55.8 | 10.8 | 80.8 | 101 | Activity (SH-SY5Y [2]): 98.2%; inhibition (INH) [3]: Active; Activity (SH-SY5Y [4]): Dose-Dependent Effect; Activity (SH-SY5Y [5]): 1.2%; Activity (SH-SY5Y [7]): 104.56%; Activity (SH-SY5Y [9]): 287.37%; Activity (SH-SY5Y [11]): 0.05%; Activity (SH-SY5Y [12]): 1.58%; Activity (SH-SY5Y [13]): Active
3 | COc1cc(/C=C/C(=O)CC(=O)/C=C/c2ccc(O)c(OC)c2)ccc1O [CURCUMIN] |  |  |  |  |  | 45.95 | 60 | 
4 | c1ccc2oc(C3CCNCC3)cc2c1 | 45.5 | 61.2 | 1 | 64.4 |  |  |  | 
5 | COc1ccc(CN2CCC(c3oc4ccccc4c3C(=O)c3ccc(OC)cc3)CC2)cc1 | 45 | 59.7 | 0.99 | 59.7 |  |  |  | 
6 | Oc1ccc(CN2CCC(c3cc4ccccc4o3)CC2)cc1 | 48.3 | 34.9 | 1.8 | 64.6 | 12.2 |  | 96.4 | 
7 | Cc1c(C)c2c(c(C)c1O)CCC(C)(C(=O)O)O2 (stereo unspecified) |  |  |  |  | 55.5 |  |  | 
8 | COc1ccc(CN2CCC(c3oc4ccccc4c3C(=O)c3ccccc3)CC2)cc1OC | 42.9 | 45.3 |  | > 100 |  |  |  | 
9 | Oc1ccc(/C=C/c2cc(O)cc(O)c2)cc1 |  |  |  |  | 45.7 |  |  | 
10 | COc1ccc(OC)c(CN2CCC(c3cc4ccccc4o3)CC2)c1 | 51.8 | 23.9 | 0.04 | 35.5 | 11.9 | 79.09 | 102 | Activity (SH-SY5Y [7]): 102.53%; Activity (SH-SY5Y [9]): 324.83%
11 | COc1cc(/C=C/C(=O)O)ccc1O |  |  |  |  | 50 |  |  | 
12 | COc1cc2c(cc1OC)C(=O)C(CC1CCN(Cc3ccccc3)CC1)C2 (stereo unspecified) [DONEPEZIL] |  |  |  |  |  | 60.82 |  | viability at 48 h, 10 µM ([10]; sh-sy5y): 101%
13 | Clc1ccc(CN2CCC(c3cc4ccccc4o3)CC2)cc1 | 24.4 | 98.5 |  | > 100 |  |  |  | 
14 | COc1ccc(CN2CCC(c3oc4ccccc4c3C(=O)c3ccc(OC)c(OC)c3)CC2)cc1OC | 54.4 | 68 | 0.9 | 62.2 |  |  |  | 
15 | O=C(c1ccccc1)c1c(C2CCN(Cc3ccccc3)CC2)oc2ccccc12 | 61.9 | 41.3 |  | > 100 | 21.6 | 76.06 | 107 | Activity (SH-SY5Y [2]): 98.1%; inhibition (INH) [3]: Active; Activity (SH-SY5Y [5]): 0.77%; Activity (SH-SY5Y [7]): 95.49%; Activity (SH-SY5Y [9]): 316.05%; Activity (SH-SY5Y [11]): 0.65%; Activity (SH-SY5Y [12]): 0.52%; Activity (SH-SY5Y [13]): Active
16 | c1ccc(CN2CCC(c3cc4ccccc4o3)CC2)cc1 | 55.4 | 5.07 | 10.8 | 54.3 | 18.2 | 88.91 | 105 | Activity (SH-SY5Y [2]): 97.5%; inhibition (INH) [3]: Active; Activity (SH-SY5Y [4]): Dose-Dependent Effect; Activity (SH-SY5Y [5]): 1.08%; Activity (SH-SY5Y [7]): 101.59%; Activity (SH-SY5Y [9]): 294.64%; Activity (SH-SY5Y [11]): 0.55%; Activity (SH-SY5Y [12]): 0.03%; Activity (SH-SY5Y [13]): Active
17 | COc1ccc(C(=O)c2c(C3CCN(Cc4ccccc4)CC3)oc3ccccc23)cc1 | 47.4 | 48.3 | 1.07 | 52.1 | 17.6 | 75.17 | 107 | Activity (SH-SY5Y [7]): 100.79%; Activity (SH-SY5Y [9]): 285%
18 | COc1ccc(CN2CCC(c3cc4ccccc4o3)CC2)cc1 | 8.04 | 92.8 |  | > 100 |  |  |  | 
19 | COc1ccc(OC)c(CN2CCC(c3oc4ccccc4c3C(=O)c3ccc(OC)c(OC)c3)CC2)c1 | 37.4 | 55.4 | 1.19 | 66.3 |  |  |  | 
20 | COc1ccc(OC)c(CN2CCC(c3oc4ccccc4c3C(=O)c3ccccc3)CC2)c1 | 39.4 | 58.2 | 0.45 | 33.5 |  |  |  | 
21 | CCc1ccc(CN2CCC(c3cc4ccccc4o3)CC2)cc1 | 19.9 | 64.2 |  | > 100 |  |  |  | 
22 | COc1ccc(CN2CCC(c3cc4ccccc4o3)CC2)cc1OC | 14.7 | 52.8 | 1.2 | 64.6 |  |  |  | 
23 | COc1ccc(CN2CCC(c3oc4ccccc4c3C(=O)c3ccccc3)CC2)cc1 | 42.2 | 97.1 | 0.6 | 62.6 |  |  |  | 
